ChEMBL document CHEMBL2062460, “Disubstituted thiourea derivatives and their activity on CNS: synthesis and biological evaluation” (Eur J Med Chem, 2012)
Values after ≈ are worked out from the molar mass of the structure shown. Active and inactive are the calls of the source. The rule behind the calls is not given here.

Legend:
Bacillus subtilis [1] = assay: Antibacterial activity against Bacillus subtilis ATCC 6633 at 400 ug/disc after 18 hrs by disc diffusion method; format: functional; conditions: ATCC 6633, 18 h, read-out: DIZ
In short: (§1)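 Disc diffusion per CLSI on Mueller–Hinton II agar; 9 mm paper discs loaded from methanol or DMSO solutions to 400 µg per disc, dried; growth inhibition zone diameter read after 18 h at 35 °C.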

[2] = system: Staphylococcus epidermidis; assay: Antibacterial activity against Staphylococcus epidermidis ATCC 12228 at 400 ug/disc after 18 hrs by disc diffusion method; format: functional; conditions: ATCC 12228, 18 h, read-out: DIZ; in short: as §1
Enterococcus hirae [3] = assay: Antibacterial activity against Enterococcus hirae ATCC 10541 at 400 ug/disc after 18 hrs by disc diffusion method; format: functional; conditions: ATCC 10541, 18 h, read-out: DIZ; in short: as §1
Staphylococcus aureus [4] = assay: Antibacterial activity against Staphylococcus aureus ATCC 25923 at 400 ug/disc after 18 hrs by disc diffusion method; format: functional; conditions: ATCC 25923, 18 h, read-out: DIZ; in short: as §1
Staphylococcus aureus [5] = assay: Antibacterial activity against Staphylococcus aureus ATCC 6538 at 400 ug/disc after 18 hrs by disc diffusion method; format: functional; conditions: ATCC 6538, 18 h, read-out: DIZ; in short: as §1
Staphylococcus aureus [6] = assay: Antibacterial activity against Staphylococcus aureus ATCC 29213 at 400 ug/disc after 18 hrs by disc diffusion method; format: functional; conditions: ATCC 29213, 18 h, read-out: DIZ; in short: as §1
Bacillus cereus [7] = assay: Antibacterial activity against Bacillus cereus ATCC 11778 at 400 ug/disc after 18 hrs by disc diffusion method; format: functional; conditions: ATCC 11778, 18 h, read-out: DIZ; in short: as §1
Micrococcus luteus [8] = assay: Antibacterial activity against Micrococcus luteus ATCC 9341 at 400 ug/disc after 18 hrs by disc diffusion method; format: functional; conditions: ATCC 9341, 18 h, read-out: DIZ; in short: as §1
Escherichia coli = assay: Antibacterial activity against Escherichia coli ATCC 10538 at 400 ug/disc after 18 hrs by disc diffusion method; format: functional, organism-based; in short: as §1
Pseudomonas aeruginosa [9] = assay: Antibacterial activity against Pseudomonas aeruginosa ATCC 15442 at 400 ug/disc after 18 hrs by disc diffusion method; format: functional, organism-based; in short: as §1
Pseudomonas aeruginosa [10] = assay: Antibacterial activity against Pseudomonas aeruginosa NCTC 6749 at 400 ug/disc after 18 hrs by disc diffusion method; format: functional, organism-based; in short: as §1
Staphylococcus aureus [11] = assay: Antibacterial activity against Staphylococcus aureus ATCC 6538 after 18 hrs by twofold serial agar dilution technique; format: functional; conditions: ATCC 6538, 18 h
In short: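 Twofold serial agar dilution on Mueller–Hinton II agar, following CLSI guidelines. Compounds were dissolved in methanol or DMSO and tested at final agar concentrations of 3.125–400 µg/mL. Final inoculum was 10^4 CFU/mL.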

Bacillus subtilis [12] = assay: Antibacterial activity against Bacillus subtilis ATCC 6633 after 18 hrs by twofold serial agar dilution technique; format: functional; conditions: ATCC 6633, 18 h
Bacillus cereus [13] = assay: Antibacterial activity against Bacillus cereus ATCC 11778 after 18 hrs by twofold serial agar dilution technique; format: functional; conditions: ATCC 11778, 18 h
Enterococcus hirae [14] = assay: Antibacterial activity against Enterococcus hirae ATCC 10541 after 18 hrs by twofold serial agar dilution technique; format: functional; conditions: ATCC 10541, 18 h
Micrococcus luteus [15] = assay: Antibacterial activity against Micrococcus luteus ATCC 10240 after 18 hrs by twofold serial agar dilution technique; format: functional; conditions: ATCC 10240, 18 h
Staphylococcus aureus [16] = assay: Antibacterial activity against methicillin-susceptible Staphylococcus aureus clinical isolate 267/08 after 18 hrs by twofold serial agar dilution technique; format: functional; conditions: clinical isolate 267/08, 18 h
In short: (§2)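 Clinical isolates came from patients in Warsaw Medical University Hospitals and were classed as methicillin-susceptible or -resistant. MIC was determined by twofold serial agar dilution on Mueller–Hinton II agar (CLSI), 3.125–400 µg/mL in agar, with compounds in methanol or DMSO. Inoculum was 10^4 CFU/mL and plates were read after 18 h at 35 °C.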

Staphylococcus aureus [17] = assay: Antibacterial activity against methicillin-susceptible Staphylococcus aureus clinical isolate 269/08 after 18 hrs by twofold serial agar dilution technique; format: functional; conditions: clinical isolate 269/08, 18 h; in short: as §2
Staphylococcus aureus [18] = assay: Antibacterial activity against methicillin-susceptible Staphylococcus aureus clinical isolate 338/08 after 18 hrs by twofold serial agar dilution technique; format: functional; conditions: clinical isolate 338/08, 18 h; in short: as §2
Staphylococcus aureus [19] = assay: Antibacterial activity against methicillin-susceptible Staphylococcus aureus clinical isolate 339/09 after 18 hrs by twofold serial agar dilution technique; format: functional; conditions: clinical isolate 339/09, 18 h; in short: as §2
Staphylococcus aureus [20] = assay: Antibacterial activity against methicillin-susceptible Staphylococcus aureus clinical isolate 367/09 after 18 hrs by twofold serial agar dilution technique; format: functional; conditions: clinical isolate 367/09, 18 h; in short: as §2
Staphylococcus aureus [21] = assay: Antibacterial activity against methicillin-susceptible Staphylococcus aureus clinical isolate 369/09 after 18 hrs by twofold serial agar dilution technique; format: functional; conditions: clinical isolate 369/09, 18 h; in short: as §2
Staphylococcus aureus [22] = assay: Antibacterial activity against methicillin-susceptible Staphylococcus aureus clinical isolate 372/09 after 18 hrs by twofold serial agar dilution technique; format: functional; conditions: clinical isolate 372/09, 18 h; in short: as §2
Staphylococcus aureus [23] = assay: Antibacterial activity against methicillin-resistant Staphylococcus aureus clinical isolate 275/08 after 18 hrs by twofold serial agar dilution technique; format: functional; conditions: clinical isolate 275/08, 18 h; in short: as §2
Staphylococcus aureus [24] = assay: Antibacterial activity against methicillin-resistant Staphylococcus aureus clinical isolate 307/08 after 18 hrs by twofold serial agar dilution technique; format: functional; conditions: clinical isolate 307/08, 18 h; in short: as §2
Staphylococcus aureus [25] = assay: Antibacterial activity against methicillin-resistant Staphylococcus aureus clinical isolate 309/08 after 18 hrs by twofold serial agar dilution technique; format: functional; conditions: clinical isolate 309/08, 18 h; in short: as §2
Staphylococcus aureus [26] = assay: Antibacterial activity against methicillin-resistant Staphylococcus aureus clinical isolate 329/08 after 18 hrs by twofold serial agar dilution technique; format: functional; conditions: clinical isolate 329/08, 18 h; in short: as §2
Staphylococcus aureus [27] = assay: Antibacterial activity against methicillin-resistant Staphylococcus aureus clinical isolate 356/09 after 18 hrs by twofold serial agar dilution technique; format: functional; conditions: clinical isolate 356/09, 18 h; in short: as §2
Staphylococcus aureus [28] = assay: Antibacterial activity against methicillin-resistant Staphylococcus aureus clinical isolate 357/09 after 18 hrs by twofold serial agar dilution technique; format: functional; conditions: clinical isolate 357/09, 18 h; in short: as §2
Staphylococcus aureus [29] = assay: Antibacterial activity against methicillin-resistant Staphylococcus aureus clinical isolate 376/09 after 18 hrs by twofold serial agar dilution technique; format: functional; conditions: clinical isolate 376/09, 18 h; in short: as §2
[30] = system: Staphylococcus epidermidis; assay: Antibacterial activity against methicillin-resistant Staphylococcus epidermidis clinical isolate 315/08 after 18 hrs by twofold serial agar dilution technique; format: functional; conditions: clinical isolate 315/08, 18 h; in short: as §2
[31] = system: Staphylococcus epidermidis; assay: Antibacterial activity against methicillin-resistant Staphylococcus epidermidis clinical isolate 317/08 after 18 hrs by twofold serial agar dilution technique; format: functional; conditions: clinical isolate 317/08, 18 h; in short: as §2
[32] = system: Staphylococcus epidermidis; assay: Antibacterial activity against methicillin-resistant Staphylococcus epidermidis clinical isolate 318/08 after 18 hrs by twofold serial agar dilution technique; format: functional; conditions: clinical isolate 318/08, 18 h; in short: as §2
[33] = system: Staphylococcus epidermidis; assay: Antibacterial activity against methicillin-resistant Staphylococcus epidermidis clinical isolate 340/09 after 18 hrs by twofold serial agar dilution technique; format: functional; conditions: clinical isolate 340/09, 18 h; in short: as §2
[34] = system: Staphylococcus epidermidis; assay: Antibacterial activity against methicillin-resistant Staphylococcus epidermidis clinical isolate 342/09 after 18 hrs by twofold serial agar dilution technique; format: functional; conditions: clinical isolate 342/09, 18 h; in short: as §2
[35] = system: Staphylococcus epidermidis; assay: Antibacterial activity against methicillin-resistant Staphylococcus epidermidis clinical isolate 377/09 after 18 hrs by twofold serial agar dilution technique; format: functional; conditions: clinical isolate 377/09, 18 h; in short: as §2
[36] = system: Human immunodeficiency virus 1; assay: Antiviral activity against HIV1 infected in human MT4 cells assessed as virus-induced cytopathogenicity after 4 days by MTT assay; format: functional, organism-based; conditions: Human immunodeficiency virus 1, MT4, 96 h

Compound: Fc1ccc(NC(=S)Nc2nc[nH]n2)cc1
- zone of inhibition at 400 µg/disc (Bacillus subtilis [1]): 22 mm
- zone of inhibition at 400 µg/disc [2]: 16 mm
- zone of inhibition at 400 µg/disc (Enterococcus hirae [3]): 11 mm
- zone of inhibition at 400 µg/disc (Staphylococcus aureus [4]): 18 mm
- zone of inhibition at 400 µg/disc (Staphylococcus aureus [5]): 14 mm
- zone of inhibition at 400 µg/disc (Staphylococcus aureus [6]): 11 mm
- zone of inhibition at 400 µg/disc (Bacillus cereus [7]): 16 mm
- zone of inhibition at 400 µg/disc (Micrococcus luteus [8]): 19 mm
- diameter of the inhibition zone (DIZ) (Escherichia coli): inactive
- diameter of the inhibition zone (DIZ) (Pseudomonas aeruginosa [9]): inactive
- diameter of the inhibition zone (DIZ) (Pseudomonas aeruginosa [10]): inactive
- MIC (Staphylococcus aureus [11]): 50 µg/mL (≈ 211 µM)
- MIC (Bacillus subtilis [12]): 12.5 µg/mL (≈ 52.7 µM)
- MIC (Bacillus cereus [13]): 6.25 µg/mL (≈ 26.3 µM)
- MIC (Enterococcus hirae [14]): 400 µg/mL (≈ 1690 µM)
- MIC (Micrococcus luteus [15]): 6.25 µg/mL (≈ 26.3 µM)
- MIC (Staphylococcus aureus [16]): 50 µg/mL (≈ 211 µM)
- MIC (Staphylococcus aureus [17]): 50 µg/mL (≈ 211 µM)
- MIC (Staphylococcus aureus [18]): 50 µg/mL (≈ 211 µM)
- MIC (Staphylococcus aureus [19]): 50 µg/mL (≈ 211 µM)
- MIC (Staphylococcus aureus [20]): 50 µg/mL (≈ 211 µM)
- MIC (Staphylococcus aureus [21]): 50 µg/mL (≈ 211 µM)
- MIC (Staphylococcus aureus [22]): 50 µg/mL (≈ 211 µM)
- MIC (Staphylococcus aureus [23]): 100 µg/mL (≈ 421 µM)
- MIC (Staphylococcus aureus [24]): 50 µg/mL (≈ 211 µM)
- MIC (Staphylococcus aureus [25]): 50 µg/mL (≈ 211 µM)
- MIC (Staphylococcus aureus [26]): 50 µg/mL (≈ 211 µM)
- MIC (Staphylococcus aureus [27]): 50 µg/mL (≈ 211 µM)
- MIC (Staphylococcus aureus [28]): 50 µg/mL (≈ 211 µM)
- MIC (Staphylococcus aureus [29]): 50 µg/mL (≈ 211 µM)
- MIC [30]: 50 µg/mL (≈ 211 µM)
- MIC [31]: 50 µg/mL (≈ 211 µM)
- MIC [32]: 50 µg/mL (≈ 211 µM)
- MIC [33]: 50 µg/mL (≈ 211 µM)
- MIC [34]: 50 µg/mL (≈ 211 µM)
- MIC [35]: 50 µg/mL (≈ 211 µM)
- EC50 [36]: > 100 µM
